Source: PubChem BioAssay (Johns Hopkins Ion Channel Center)
TRPC4 PAM: positive allosteric modulators of TRPC4, primary screen, cell-based, mouse TRPC4beta, HEK293 mu-opioid, Fluo-4 calcium; DAMGO EC20, Fluo-4 Ca2+ flux; active compounds read high; 0.42% of 310,000 active; B-score at 10 µM; Short transient receptor potential channel 4 (Mus musculus), Q9QUQ5;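 active = B-score of calcium response area above 5 SD of library B-scores, with initial fluorescence ratio within 5 SD of library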;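 also: B-score of integrated fluorescence ratio over time as area under calcium response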
TRPC6 activator: mouse TRPC6 channel activators, primary screen, cell-based, HEK293, membrane potential dye; AID 2550, 2010; HEK293-TRPC6 membrane potential dye fluorescence; active compounds read high; B-score at 10 µM; 0.13% of 310,000 active;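 active = B-score of the integrated fluorescence ratio above library mean plus 3 SD, and starting fluorescence ratio within library mean plus 5 SD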;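 also: higher score means more depolarization so channel activation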
Target sequence (Q61143 whole entry, looked up): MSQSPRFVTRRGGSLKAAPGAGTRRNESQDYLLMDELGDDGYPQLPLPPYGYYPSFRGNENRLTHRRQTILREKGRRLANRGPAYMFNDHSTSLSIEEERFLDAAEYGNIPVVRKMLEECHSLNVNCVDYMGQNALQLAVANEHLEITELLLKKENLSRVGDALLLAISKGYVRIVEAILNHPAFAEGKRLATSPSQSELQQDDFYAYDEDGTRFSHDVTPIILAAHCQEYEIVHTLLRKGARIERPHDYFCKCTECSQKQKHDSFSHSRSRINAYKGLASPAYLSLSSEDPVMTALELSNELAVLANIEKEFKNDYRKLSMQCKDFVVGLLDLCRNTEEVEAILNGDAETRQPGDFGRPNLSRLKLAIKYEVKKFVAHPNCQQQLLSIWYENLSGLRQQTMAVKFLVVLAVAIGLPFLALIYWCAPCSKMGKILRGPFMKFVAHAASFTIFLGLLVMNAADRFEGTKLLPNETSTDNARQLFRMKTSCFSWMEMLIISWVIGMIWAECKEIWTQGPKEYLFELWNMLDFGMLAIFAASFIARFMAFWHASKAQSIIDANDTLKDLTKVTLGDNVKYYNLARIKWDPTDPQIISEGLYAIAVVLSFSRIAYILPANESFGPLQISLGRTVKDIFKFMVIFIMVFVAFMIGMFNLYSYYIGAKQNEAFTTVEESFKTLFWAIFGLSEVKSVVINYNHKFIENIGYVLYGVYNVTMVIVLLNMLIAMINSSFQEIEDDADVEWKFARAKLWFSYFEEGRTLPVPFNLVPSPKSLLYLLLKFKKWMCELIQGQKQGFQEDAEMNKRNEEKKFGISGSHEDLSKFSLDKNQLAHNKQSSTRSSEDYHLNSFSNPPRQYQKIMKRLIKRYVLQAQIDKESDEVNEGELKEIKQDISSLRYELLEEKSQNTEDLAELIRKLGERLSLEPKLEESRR
TRPC6 inhibitor: mouse TRPC6 channel inhibitors, primary screen, cell-based, HEK293, membrane potential dye. ACh-evoked depolarization; active compounds read low. B-score at 10 µM. 1.1% of 310,000 active. AID 2553, 2010;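 active = B-score under library mean minus 3 SD, initial fluorescence not abnormally high, positive integrated signal ratio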;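 also: B-score derived from integrated fluorescence ratio over the kinetic read; more negative B-score means stronger inhibition of depolarization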
TRPC4 inh: inhibitors of mouse TRPC4 channel, primary screen, Fluo4 calcium, HEK293 TRPC4beta/mu-opioid cells. Short transient receptor potential channel 4 (Mus musculus), Q9QUQ5. 0.39% of 300,000 active. B-score at 10 µM. AID 2247, 2010. DAMGO-evoked Fluo4 calcium flux; active compounds read low;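 active = B-score over 3 SD under the library average, no early fluorescence shift, positive overall ratio signal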
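test system = HEK293 cells with stable TRPC4beta plus mu-opioid receptor expression | detection = Fluo4 Ca2+ flux fluorescence | read-out = integrated fluorescence ratio relative to baseline, converted to per-well B score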
TRPC4 act: activators of mouse TRPC4 channel, primary screen, Fluo4 calcium, HEK293 TRPC4beta/mu-opioid cells; Fluo4 calcium fluorescence; active compounds read high; Short transient receptor potential channel 4 (Mus musculus), Q9QUQ5; 0.49% of 310,000 active; B-score at 10 µM;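 active = B-score above 5 SD of library B-scores, and initial fluorescence ratio not above library mean plus 5 SD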;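 also: positive B-score marks a calcium rise read as TRPC4 activation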
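System: HEK293 cells stably co-expressing mouse TRPC4beta and mu-opioid receptor; Schedule: Fluo4 dye loading 45 min at room temperature, 110 s recording; Detection: Fluo4 fluorescence, kinetic; Evaluation: B-scored integrated calcium fluorescence ratio; Controls: buffer (low) and maximal DAMGO (high).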
TRPC4 spec 2: mouse TRPC4 off-target activity of TRPC6 inhibitors, second screen; shares compounds with TRPC6 inhibitor; HEK293 TRPC4/MOR, membrane potential dye fluorescence; channel activated by saturating DAMGO dose; inhibition, % at 10 µM; 42% of 920 active;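 active = compounds whose fluorescence signal differed from control wells by over 3 SD, either direction, in both duplicate plates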
TRPC4 spec: mouse TRPC4 modulation by TRPC6 hits, confirmation, selectivity assay for TRPC6 inhibitor project, cell-based, HEK293 TRPC4/mu-opioid, membrane potential dye; shares compounds with TRPC6 inhibitor; membrane potential fluorescence; activity change, negative = inhibition, % at 10 µM; 61% of 920 active;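 active = rise or fall in signal beyond 3 SD of buffer-only wells in both replicate plates, either sign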;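 also: integrated kinetic ratio of fluorescence range over baseline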
HEK293 MPD ctr 2-1: nonspecific membrane potential effects, parental HEK293, confirmation, counter-screen for TRPC6 inhibitor project, cell-based, second counter screen | parental HEK293 membrane potential dye fluorescence; maximal acetylcholine challenge after compound addition | shares compounds with TRPC6 inhibitor | signal change vs control, % at 10 µM | 31% of 920 active | AID 2779, 2010;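 active = membrane potential signal moving either way by over 3 SD of the maximum-effect control, in both duplicate plates, meaning non-specific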
HEK293 MPD ctr-1: membrane potential modulation in parental HEK293, confirmation, counter-screen for TRPC6 inhibitor project, cell-based. shares compounds with TRPC6 inhibitor. parental HEK293 membrane potential dye fluorescence. membrane potential signal change, % at 10 µM. 60% of 920 active. AID 2780, 2010;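 active = membrane potential signal shifting up or down by more than 3 SD of buffer-only wells, on both duplicate plates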
HEK293 MPD ctr-2: parental HEK293 membrane potential modulation, confirmation, counter-screen for TRPC6 modulator project, cell-based; membrane potential signal change, % at 10 µM; membrane potential dye fluorescence; shares compounds with TRPC6 inhibitor; 51% of 2,400 active;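 active = membrane potential signal moves up or down beyond 5 SD from buffer-only wells, on both duplicate plates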
HEK293 MPD ctr 2-2: parental HEK293 nonspecific activity of TRPC6 modulators, second screen | shares compounds with TRPC6 inhibitor | membrane potential dye fluorescence; after compound, maximal acetylcholine stimulation | inhibition, % at 10 µM | 14% of 2,400 active | AID 488926;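 active = membrane potential signal drops by more than 5 SD from the mean control signal, in both duplicate plates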;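 also: plate controls were acetylcholine ECmax control wells for no effect and buffer only wells for full effect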
TRPC4 ctr mod: TRPC4 modulation by TRPC6 hit compounds, confirmation, selectivity assay for TRPC6 modulator project, cell-based, HEK293 TRPC4/mu-opioid, membrane potential dye, mouse. 69% of 2,400 active. membrane potential fluorescence. shares compounds with TRPC6 inhibitor. percent change from control (negative = decrease, positive = increase), % at 10 µM;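 active = membrane potential signal moved up or down beyond 5 SD of buffer control wells, in both duplicate plates, actives on both sides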;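 also: plate controls were assay buffer wells for no effect and DAMGO maximal-effect wells for full effect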
TRPC4/MOR inh 2: mouse TRPC4 off-target activity of TRPC6 modulators, second screen. shares compounds with TRPC6 inhibitor. HEK293 TRPC4/mu-opioid, membrane potential dye fluorescence; stimulated with maximal-effect DAMGO. inhibition, % at 10 µM. 55% of 2,400 active;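 active = drop in membrane potential signal beyond 5 SD of the control wells in both duplicate plates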;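 also: TRPC4 counter screen for TRPC6 hits run under conditions tuned for TRPC6 not TRPC4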
TRPC6 block conf: mouse TRPC6 channel inhibitors, confirmation, HEK293 cells, membrane potential dye, duplicate | shares compounds with TRPC6 inhibitor | ACh-evoked depolarization | inhibition, % at 10 µM | 43% of 3,300 active | AID 488960, 2010;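 active = fluorescence ratio falls more than 5 SD below the full-stimulation control mean, in both duplicate runs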;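 also: integrated fluorescence ratio of peak minus minimum over baseline after agonist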
TRPC6 act conf: mouse TRPC6 channel activators, confirmation, HEK293 cells, membrane potential dye, duplicate | shares compounds with TRPC6 inhibitor | HEK293-TRPC6 membrane potential dye fluorescence, FDSS | activation, % at 10 µM | 11% of 2,800 active | AID 488961, 2010;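 active = ratio signal rise beyond 5 SD above unstimulated control wells' mean, seen in both duplicate runs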;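 also: plate controls were buffer EC0 wells for no effect and acetylcholine ECmax response for full effect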
* = called active by the depositor; i = inactive; / = no result shown. Compounds with a hit are over-represented: about 2.3% of the library has one in this group of screens.

SMILES | TRPC4 PAM | TRPC6 activator | TRPC6 inhibitor | TRPC4 inh | TRPC4 act | HEK293 MPD ctr-2 | HEK293 MPD ctr 2-2 | TRPC4 ctr mod | TRPC4/MOR inh 2 | TRPC6 block conf | TRPC6 act conf | others
CCOC(=O)c1c(N)sc2c1CCN(CCc1ccccc1)C2 | i | i | -5.9* | i | i | i | i | 22%* | 34%* | i | i
CCOC(=O)C1(Cc2ccccc2)CCN(Cc2csc(C(C)=O)c2)CC1 | i | i | i | i | i | / | / | / | / | / | /
COc1ccc(C2NC(=O)NC(O)(C(F)(F)F)C2C(=O)c2ccccc2)cc1OC (stereo unspecified) | i | i | i | i | i | / | / | / | / | / | /
Cc1ccc(-c2nnc(SCC(=O)NNC(=O)COc3ccccc3C)n2C)cc1 | i | i | -6.2* | i | i | i | i | i | i | i | i
Cc1ccc(-c2nn(-c3ccccc3)cc2CNCc2ccccc2)cc1 | i | i | i | i | i | / | / | / | / | / | /
COc1ccccc1C(CNC(=O)C(C)(C)Oc1ccc(Cl)cc1)N1CCCC1 (stereo unspecified) | i | i | -5.7* | i | i | 194%* | i | 33%* | 42%* | 52%* | /
CC(=O)N1c2ccc(S(=O)(=O)NCC3CCC(C(=O)NCc4ccccc4)CC3)cc2CC1C (stereo unspecified) | i | i | i | i | i | / | / | / | / | / | /
